Assay results reported in ChEMBL document CHEMBL4346669, “Novel nannocystin A analogues as anticancer therapeutics: Synthesis, biological evaluations and structure-activity relationship studies” (Eur J Med Chem, 2019).
The source made the active and inactive calls. No cut-off for these calls is given here.

How the values were obtained:
[1] = test system: A549; assay: Induction of apoptosis in human A549 cells assessed as necrotic cells at 30 nM after 12 hrs by Annexin-V FITC/propidium iodide staining based flow cytometric analysis (reference value: 1.28%); format: functional
[2] = test system: A549; assay: Cell cycle arrest in human A549 cells assessed as accumulation at S phase at 30 nM after 24 hrs by propidium iodide/RNase A staining-based flow cytometric analysis (reference value: 12.57%); format: functional
[3] = test system: MDA-MB-231; assay: Antiproliferative activity against human MDA-MB-231 cells assessed as reduction in cell viability measured after 72 hrs by MTT assay; format: functional, cell-based; conditions: MDA-MB-231, 72 h
Summary of the method: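 Cells seeded at 5×10^3 per well and cultured overnight, then exposed for 72 h at 37 °C to six concentrations from 10 µM down to 0.0001 µM (from 10 mM DMSO stock diluted in medium; vehicle 1% DMSO in PBS). MTT at 0.5 mg/mL was added for 4 h, formazan dissolved in DMSO, and A570 read. IC50 given as mean ± SD of three independent experiments.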

[4] = test system: A549; assay: Cell cycle arrest in human A549 cells assessed as accumulation at G2 phase at 30 nM after 24 hrs by propidium iodide/RNase A staining-based flow cytometric analysis (reference value: 30.02%); format: functional
[5] = test system: A549; assay: Cell cycle arrest in human A549 cells assessed as accumulation at S phase at 60 nM after 24 hrs by propidium iodide/RNase A staining-based flow cytometric analysis (reference value: 12.57%); format: functional
[6] = test system: A549; assay: Inhibition of colony formation in human A549 cells at 10 to 20 nM incubated for 3 days followed by further incubation in drug-free medium and measured after 15 days by crystal violet staining-based inverted microscopic analysis; format: functional, cell-based
Summary of the method: (§1)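 500 A549 cells/well incubated 24 h, then treated with 5, 10 or 20 nM for 3 days, followed by drug-free medium changed every 3 days. At day 15 after plating, colonies fixed in 95% ethanol 15 min, stained with 0.1% crystal violet, counted (colony = over 100 cells); mean ± SD of three independent experiments.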

[7] = test system: HCT-116; assay: Antiproliferative activity against human HCT116 cells assessed as reduction in cell viability measured after 72 hrs by MTT assay; format: functional, cell-based; conditions: Homo sapiens, HCT-116, 72 h; read-out: IC50
Summary of the method: (§2)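 Cells seeded 5×10^3/well, cultured overnight, then exposed to 10, 1, 0.1, 0.01, 0.001 and 0.0001 µM (from 10 mM DMSO stocks diluted in medium; vehicle 1% DMSO PBS) for 72 h at 37 °C. Medium replaced with 0.5 mg/mL MTT for 4 h, formazan dissolved in DMSO, A570 read. IC50 as mean ± SD of three independent experiments.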

[8] = test system: A549; assay: Induction of apoptosis in human A549 cells assessed as necrotic cells at 60 nM after 24 hrs by Annexin-V FITC/propidium iodide staining based flow cytometric analysis; format: functional
Summary of the method: (§3)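 Time-course: A549 (2×10^5 cells/well, grown overnight) exposed to 60 nM for 6, 12 or 24 h; untreated control. Cells trypsinized, washed in cold PBS, stained 15 min with Annexin V-FITC in binding buffer, then PI, and read by flow cytometry; duplicate experiments.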

[9] = test system: A549; assay: Induction of apoptosis in human A549 cells assessed as viable cells at 90 nM after 12 hrs by Annexin-V FITC/propidium iodide staining based flow cytometric analysis (reference value: 97.18%); format: functional; conditions: A549, 12 h, read-out: Activity
[10] = test system: A549; assay: Antiproliferative activity against human A549 cells assessed as reduction in cell viability measured after 72 hrs by MTT assay; format: functional, cell-based; conditions: Homo sapiens, A549, 72 h; read-out: IC50; summary of the method: as §2
[11] = test system: A549; assay: Induction of apoptosis in human A549 cells assessed as increase in caspase9 expression by Western blot analysis; format: functional, cell-based
Summary of the method: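 A549 treated 30, 60 and 90 nM for 24 h; lysates normalized by BCA, 30 μg protein denatured in SDS buffer at 100 °C 8 min, SDS-PAGE, PVDF transfer, blocked in 5% milk/TBS-0.05% Tween 2 h, primary antibodies overnight at 4 °C, HRP anti-rabbit IgG 2 h, ECL detection; β-actin loading control.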

[12] = test system: A549; assay: Cell cycle arrest in human A549 cells assessed as accumulation at G2 phase at 90 nM after 24 hrs by propidium iodide/RNase A staining-based flow cytometric analysis (reference value: 30.02%); format: functional
[13] = test system: A549; assay: Induction of apoptosis in human A549 cells assessed as late apoptotic cells at 60 nM after 6 hrs by Annexin-V FITC/propidium iodide staining based flow cytometric analysis; format: functional; summary of the method: as §3
[14] = test system: A549; assay: Induction of apoptosis in human A549 cells assessed as early apoptotic cells at 60 nM after 24 hrs by Annexin-V FITC/propidium iodide staining based flow cytometric analysis; format: functional; summary of the method: as §3
[15] = test system: A549; assay: Inhibition of colony formation in human A549 cells at 5 nM incubated for 3 days followed by further incubation in drug-free medium and measured after 15 days by crystal violet staining-based inverted microscopic analysis; format: functional, cell-based; summary of the method: as §1

Work on `COc1cc(C[C@H]2NC(=O)[C@H](C(C)C)N(C)C(=O)/C(C)=C/C[C@@H](OC)/C(C)=C/C=C/[C@@H](C)[C@@H](c3ccccc3)OC(=O)[C@H](C(C)C)NC2=O)ccc1O` yielded an Activity [1] of 9.87%, an Activity [2] of 13.21% and an IC50 [3] of 12.5 nM. The Activity [4] was 37.66%, the Activity [5] was 14.75% and the inhibition [6] was “Active”. The IC50 [7] was 48.5 nM, the Activity [8] was 13.07% and the viability at 0.09 µM [9] was 55.4%. The IC50 [10] was 20.2 nM, the Activity [11] was “Dose-dependent effect” and the Activity [12] was 57.73%. The Activity [13] was 5.08%, the Activity [14] was 3.48% and the inhibition [15] was “Active”.
